Source: PubChem (several laboratories)
UPR CHOP act – activators of apoptotic CHOP UPR arm, primary screen, cell-based, CHO-CHOP luciferase reporter, luminescence, uHTS; UPR activation; percent of tunicamycin response over DMSO baseline; activation, % at 10 µM; actives 0.34% (n = 330,000); AID 449763, 2010;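 active = at 10 µM dose, activation of 40% or more, normalized to positive control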
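Test system: CHO CHOP reporter cells. Input: 500 CHO-CHOP cells per well. Medium: F12 with 10% FBS. Technique: luciferase luminescence. Measure: percent activation relative to tunicamycin control. Dosing: 10 µM compound, 0.5% DMSO. Timing: 16-18 h cell attachment, then 6 h compound exposure, 37 °C.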
XBP1 UPR activ – activators of adaptive XBP1 UPR arm, primary screen, cell-based, CHO-XBP1 luciferase reporter, luminescence, uHTS; AID 463104, 2010; actives 0.33% (n = 330,000); IRE1-XBP1 UPR activation; percent of tunicamycin response, DMSO as zero; activation, % at 20 µM;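 active = versus positive control, 20 µM dose yields 30% or more activation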
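incubation = overnight seeding at 37 °C, 6 h compound treatment at 37 °C | assay system = CHO-XBP1 cells stably carrying IRE1-XBP1-driven luciferase reporter | input = 1000 cells per well | detection = luciferase luminescence | dosing = single point, 20 µM final compound, 1% DMSO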
T cell modulator – modulators of CD8 T cell-vesicle binding, primary screen, mouse 2C CD8+ T cells, flow cytometry; 2C CD8+ T cell-vesicle binding; hits give low values; response (vesicle binding), % at 7 µM; actives 0.068% (n = 330,000);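 active = response, share of CD8 T cells binding vesicles, and their 90th percentile fluorescence all below set limits, cut at about 80% in these data, passing the limit was not always enough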;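 also: values below 100% mean blocked vesicle binding to the CD8+ T cells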
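incubation = binding step 1.5 h, 37 °C, antibody labelling 20 min, ice | test system = 2C mouse CD8+ T cells | read-out basis = percent CD8+ FL2 mean versus row control | controls = Peptide-free naked vesicles (low) and QL9 vesicles with 0.7% DMSO vehicle (high) | detection = flow cytometry of vesicle-bound cells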
B2AR ag – beta2AR agonists driving receptor internalization, primary screen, cell-based, FAP fluorogen, flow cytometry; Am2.2-beta2AR cells; Beta-2 adrenergic receptor (Homo sapiens), P07550; AID 504454, 2011; actives 0.43% (n = 340,000); response, % (test concentration not listed);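 active = response above a set limit, near 3 SD of response in nonfluorescent compounds, cut at about 42% in these data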
Target sequence (P07550 whole entry, looked up): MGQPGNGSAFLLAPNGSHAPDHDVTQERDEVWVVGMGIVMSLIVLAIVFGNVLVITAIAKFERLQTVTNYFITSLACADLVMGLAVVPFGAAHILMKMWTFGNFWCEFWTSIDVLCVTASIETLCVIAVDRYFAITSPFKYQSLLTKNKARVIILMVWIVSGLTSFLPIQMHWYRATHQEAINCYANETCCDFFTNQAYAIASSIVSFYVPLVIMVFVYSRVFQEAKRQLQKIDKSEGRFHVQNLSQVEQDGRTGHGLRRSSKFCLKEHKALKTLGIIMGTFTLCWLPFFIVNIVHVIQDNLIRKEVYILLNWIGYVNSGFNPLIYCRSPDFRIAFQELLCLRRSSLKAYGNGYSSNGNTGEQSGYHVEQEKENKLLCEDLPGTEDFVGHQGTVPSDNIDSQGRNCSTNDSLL
A number is an active result; n = inactive; x = no result given; ! = a repeat was not active. Compounds with a hit are over-represented: about 1% of the library has one in this group of screens.

SMILES | UPR CHOP act | XBP1 UPR activ | T cell modulator | B2AR ag
COc1cc(C2C(C#N)=C(N)Oc3cc(N)ccc32)cc(OC)c1OC (stereo unspecified) | n | n | n | 50
CCN(c1ccc(C(=O)CN2C(=O)NC3(CCOc4ccccc43)C2=O)cc1)S(C)(=O)=O (stereo unspecified) | n | n | n | n
CC(Cl)C(=O)NNC(=O)CNS(=O)(=O)c1ccccc1 (stereo unspecified) | n | n | n | n
CC1=C(C(=O)Nc2ccccc2)C(c2cc(CN3CCOCC3)cs2)C2=C(CCCC2=O)N1 (stereo unspecified) | n | n | n | n
Cc1[nH]c(=S)n(CC2CCCO2)c1C (stereo unspecified) | n | n | n | n
CC1(C)Cc2cccc(OCC(=O)OCc3nnc(-c4ccc([N+](=O)[O-])cc4)o3)c2O1 | n | n | n | n
O=C(c1ccc(Cl)cc1)C1CCCN(Cc2cccn2-c2cccnc2)C1 (stereo unspecified) | n | n | n | n
CCCCC(=O)Nc1ccc2c3c(cccc13)CC2 | n | n | n | 46
CC(=O)Nc1ccc(NC2=C/C(=N/S(=O)(=O)c3cccs3)c3ccccc3C2=O)cc1 | n | n | n | n
CN(C)CCNc1oc(-c2ccccc2Cl)nc1S(=O)(=O)c1ccccc1 | n | n | 0.0 | n
CCOc1cc(N2CCOCC2)c(OCC)cc1NC(=O)CN1C(=O)C2CC=CCC2C1=O (stereo unspecified) | n | n | n | n
COc1ccccc1C(=O)N/N=C(\C)CC(=O)Nc1ccc2c(c1)OCCO2 | n | n | n | n
O=c1nc(Nc2ccccc2)oc2ccccc12 | n | n | n | n
Cc1c(OCC(=O)NCc2ccccn2)ccc2c3c(c(=O)oc12)CCCC3 | n | n | n | n
Cc1ccccc1N1C(=O)C(Oc2ccc(Cl)cc2)C1CNCCCOC(C)C (stereo unspecified) | n | n | n | n
CC(=O)c1c(O)c2ccccc2n(Cc2ccccc2)c1=O | n | n | 58 | n
CC(N)c1ccc(Cl)cc1Cl (stereo unspecified) | n | n | 32 | n
COc1ccc(-c2csc3ncnc(Sc4nnnn4C)c23)cc1 | n | n | n | n
Cc1c(Cc2ccccc2)c(=O)oc2c(C)c(OCC(=O)NCc3ccccn3)ccc12 | n | n | n | 45
O=C(N/N=C/c1ccc(O)cc1)c1ccc(COc2cc(Cl)ccc2Cl)o1 | n | n | n | 49
CCN(CC)c1ccc2c(Cl)cc(=O)oc2c1 | n | n | 52 | x
CCN1CN(Cc2ccco2)CNC1=S | n | n | n | 48
Cc1cccc(Cn2ncc(Cl)c(Cl)c2=O)c1 | n | n | n | n
CS/C(=N\S(=O)(=O)c1cccs1)Nc1ccc(Br)cc1F | n | n | n | 59!
O=C(COC(=O)c1ccc2c(c1)C(=O)N(c1cccc3ncccc13)C2=O)c1ccc(Cl)cc1 | n | n | n | 63
SMILES | UPR CHOP act | XBP1 UPR activ | T cell modulator | B2AR ag
COc1ccccc1NC(=O)c1cc2c(CO)cnc(C)c2oc1=Nc1ccc(OC)c(OC)c1 | n | n | n | 49
CCN1CCN(Cc2ccc(NC(=O)c3ccc(C)c(NC(=O)C(=O)c4c[nH]c5ccccc45)c3)cc2C(F)(F)F)CC1 | n | n | n | 50
Cn1ncc(Br)c1C(=O)N1CCCCCC1 | n | n | 33 | n
O=C1C2C3C=CC([C@@H]2C(=O)N1C1CCCCC1)[C@H]1C(=O)N(C2CCCCC2)C(=O)C31 (stereo partly specified) | n | n | n | n
N#CC1=C(N)OC2=C(CC/C2=C\c2ccc(F)cc2)C1c1ccc(F)cc1 (stereo unspecified) | 116 | n | n | x
O=C1C2C3C=CC(C4CC34)C2C(=O)N1/N=C/c1cccs1 (stereo unspecified) | n | n | n | n
Cc1cccc(COc2ccc(/C=N/NC(=O)c3nnn(-c4nonc4N)c3COc3ccc(F)cc3)cc2)c1 | n | 37 | n | n
NC(=S)N=Nc1c(O)n(CCCl)c2ccc(Br)cc12 | n | n | n | n
O=C1CC(SCCc2nc3ccccc3[nH]2)C(=O)N1c1ccc(Cl)cc1 (stereo unspecified) | n | n | n | n
COc1cccc(NC(=O)Nc2ccc3nc(C)c(C)nc3c2)c1 | n | n | 73 | n
CCc1ccc(-c2nn(Cc3ccccc3)cc2/C=C/C(=O)O)cc1 | n | n | n | n
COc1ccc(-n2nc3c(N4CCC(C(=O)NC5CCCCC5)CC4)nnc(C)c3c2C)cc1 | n | n | n | n
O=c1oc(Cl)c(Cl)c2ccccc12 | 88 | n | n | 62
C[C@@]12C(=O)OC(=O)[C@]1(C)C1CCC2O1 | 101 | n | n | 81
Cc1ccc2nc3cc([N+](=O)[O-])cc([N+](=O)[O-])c3cc2c1 | x | x | x | 59
CCCCC(=O)N/N=C/c1ccc(Sc2cccc3cccnc23)o1 | n | n | n | 49
COc1ccc(CC(=O)Nc2cccc(-c3cn4ccccc4n3)c2)cc1 | n | n | n | n
Cc1cc(/C=N\NC(=O)CC(=O)NC2CCCCC2)c(C)n1-c1ccc(Cl)c(Cl)c1 | n | n | n | 56
O=C(NC1CCCCC1)C(c1ccncc1)N(Cc1ccc(F)cc1)C(=O)c1ccccn1 (stereo unspecified) | n | n | n | n
CC(CN1CCN(C)CC1)OC(=O)c1ccc(Cl)cc1 (stereo unspecified) | n | n | n | n
CCOC(=O)c1ccc(Nc2ncnc3c2cnn3C)cc1 | n | n | n | n
O=C(CS(=O)c1ccc(C(F)(F)F)cc1[N+](=O)[O-])Oc1ccc(Cl)cc1 (stereo unspecified) | n | n | n | n
COc1ccc(S(=O)(=O)/N=C2\C=C(Nc3ccc(O)cc3)C(=O)c3ccccc32)cc1 | n | n | n | 52
Oc1ccc(N=Nc2cccc(C(F)(F)F)c2)cc1C=Nc1ccc(N2CCOCC2)cc1 | n | n | 0.0 | n
COc1cc(S(=O)(=O)n2ccc(C)n2)ccc1Cl | n | n | n | n
COc1ccc([N+](=O)[O-])cc1NC(=O)C(C)Sc1nc(-c2ccccc2)cs1 (stereo unspecified) | n | n | 0.0 | n
O=C(Cc1ccc(Cl)cc1)OCC(=O)N1CCCCCC1 | n | n | 61 | n
C#CCOCCOCCOCCNc1nc(N2CCN(C(=O)[C@H](Cc3cc4ccccc4[nH]3)n3cc([C@@H](N)Cc4ccc(O)cc4)nn3)CC2)nc(N2CCN(C(=O)[C@H](Cc3cc4ccccc4[nH]3)n3cc([C@@H](N)CC(C)C)nn3)CC2)n1 | x | x | x | 73
CCCS(=O)(=O)N1CCCC(C(=O)NCc2ccc3c(c2)OCO3)C1 (stereo unspecified) | n | n | n | n
